About 65 (5%) of roughly 1,300 compounds were called active. A selection follows. Potency and affinity values are given separately. Unmarked numbers belong to inactive results.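 How the source made its calls: active means growth inhibition reaching a set limit at one or more tested doses; inactive means the rest.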
Assay: wild-type E. coli BW25113 antibacterial activity – OD615, dose response (AID 638)
Conditions: at 100 µM (top of the series) unless noted
In short: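 assay system = wild-type Escherichia coli strain BW25113 growth | medium = Kanamycin-supplemented LB broth | measured by = optical density (absorbance) at 615 nm | timing = bacterial exposure to compound 20 h at 37 °C | doses = compound concentration series | measure = IC50 from 4-parameter logistic, bounds fixed 0–100% | controls = chloramphenicol 30 µM control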
With `O=C(OC1CCc2ccccc2C1=O)c1ccccc1O` (stereo not given) the growth inhibition was 9.44%. `Cc1ccc(NC(=O)c2nnn(-c3cc(C)cc(C)c3)c2N)cc1` showed a growth inhibition of -3.73%. `O=C(Nc1ccc(N2CCN(C(=O)c3ccco3)CC2)c(Cl)c1)c1c(F)c(F)c(F)c(F)c1F` gave a growth inhibition of -3.01%. For `COc1ccccc1OCC(=O)N(Cc1nc(-c2ccccc2)no1)C1CCCCC1`, the growth inhibition was -2.24%. For `COC(=O)c1ccccc1NC(=O)N1c2ccccc2CC1C` (stereo not given), the growth inhibition was 3.49%. `N#C/C(=C\c1cccs1)Sc1nc2ccccc2s1` gave a growth inhibition of -8.78%. In the case of `CCn1cc(C(=O)O)c(=O)c2cc(OC)ccc21`, the growth inhibition was 19.6%. `O=C(Nc1nnc(-c2ccccc2)o1)c1nc2ccccc2s1` gave a growth inhibition of -11.8%. Molecule `O/N=C(\c1ccc(Cl)cc1)c1cc2ccccc2o1` has a growth inhibition of 8.62%. For `O=C(Nc1nc2n(n1)C(c1ccc(Cl)cc1)CC(c1ccc(Cl)cc1)N2)c1ccco1` (stereo not given), the growth inhibition was 13% (active). Work on `Cc1cc2n(n1)C(c1ccc3c(c1)OCO3)Nc1c(C)cccc1-2` (stereo not given) yielded a growth inhibition of -5.6%. With `CCN(CC)c1ccc(C(=O)Nc2cccc(F)c2)cc1` the growth inhibition was 0.51%. For `CN(C)c1ccc(/C=N/n2ncc3ccccc32)cc1`, the growth inhibition was -3.99%. With `CCCCOC(=O)Nc1ccc(C(=O)OCCC)cc1` the growth inhibition was 6.71%. With `Cc1cc(N2CCCCC2)nc(SCc2ccc(C#N)cc2)n1` the growth inhibition was -5.55%. With `CCOC(=O)Cc1nnc2c(Nc3ccccc3F)nc3nonc3n12` the growth inhibition was -6.59%. Work on `N=c1n(CCN2CCOCC2)c2ccccc2n1CC(=O)c1ccc(Cl)c(Cl)c1` yielded a growth inhibition of -3.82%. For `O=c1c2c(nc3c(-c4cccc5ccccc45)c[nH]n13)CCC2`, the growth inhibition was -1.35%. For `O=C(Nc1nc2ccccc2n1CCOc1ccc(Cl)cc1)c1ccco1`, the growth inhibition was 3.35%. Molecule `CCC(CC)c1nnc(NC(=O)c2c(-c3ccccc3)noc2C)s1` has a growth inhibition of 9.3%. Molecule `CC1=C(C#N)c2nc(N)c(C#N)c(C)c2/C1=C\c1ccccc1` has a growth inhibition of -0.01%. `c1csc(-c2nc3nc4ccccc4nc3n2Cc2ccc3c(c2)OCO3)c1` showed a growth inhibition of -7.29%. For `C=CCn1c(NC(C)c2cc(Cl)ccc2O)nc2ccccc21` (stereo not given), the growth inhibition was 13.7%. `O=C(Nc1nnc(-c2cccs2)o1)c1cccc(Oc2ccccc2)c1` gave a growth inhibition of 12.7%. With `O=C(Nc1ccccc1N1CCCCC1)c1cccs1` the growth inhibition was 1.03%. For `CCc1c(O)nc(SCC(=O)Nc2ccc(C)cc2)n(C2CCCCC2)c1=O`, the growth inhibition was -10.1%. In the case of `CC(C)OCCCNc1ncnc2c1[nH]c1ccc(F)cc12`, the growth inhibition was 9.62%. `CCC(Oc1ccccc1)C(=O)Nc1ccc(-c2nnc(-c3ccco3)o2)cc1` (stereo not given) showed a growth inhibition of -9.73%. Molecule `O=C(NC1CCCC1)c1sc(=S)n2c1[nH]c(=O)c1ccccc12` has a growth inhibition of -2.92%. For `Cn1c(=O)c(C(=S)NC(=O)C2CC2)c(N)n(Cc2ccccc2)c1=O`, the growth inhibition was -3.57%. With `CCCCCSc1nnc(-c2cc(Br)ccc2N)c(=O)[nH]1` the growth inhibition was -4.38%. `CC(C)(C)N1C(=O)Cc2c1nc(N)c1c(N)nc(N3CCCCC3CO)c(C#N)c21` (stereo not given) gave a growth inhibition of -2.72%. With `CCOC(=O)c1cn(CC)c2cc(N3CCOCC3)c(F)cc2c1=O` the growth inhibition was 4.05% [at 50 µM]. For `O=C(COn1nnc2ccc(C(F)(F)F)cc21)Nc1nnc(-c2ccccc2)o1`, the growth inhibition was -3.92%. In the case of `CN1C(=O)C2(OCC(COc3ccc(Cl)cc3)O2)c2ccccc21` (stereo not given), the growth inhibition was -7.83%. Molecule `COc1ccccc1N1CCN(Cc2nc(N)nc(Nc3ccc(C)c(Cl)c3)n2)CC1` has a growth inhibition of 8.69%. Work on `COc1ccccc1N1CCN(C(=O)c2cc(-c3ccc(C)cc3)on2)CC1` yielded a growth inhibition of -0.92%. Molecule `CCCCCOC(=O)c1ccc(NC(=O)c2ccco2)cc1` has a growth inhibition of -0.06%. `O=C(CN1CCN(S(=O)(=O)c2ccc(F)cc2)CC1)Nc1ccc(Cl)c(C(F)(F)F)c1` gave a growth inhibition of 1.58%. In the case of `CCn1c(SC)nnc1-c1sc2cc(Cl)ccc2c1Cl`, the growth inhibition was 2.34%. For `C=C(C)COc1ccc(-c2n[nH]c(C)c2-c2ccccc2)c(O)c1`, the growth inhibition was 20.5% (active). For `N#Cc1cn(CCOc2ccccc2F)c2ccccc12`, the growth inhibition was -0.93%. With `O=C(OC1CCCCC1)c1ccc(NC(=O)c2ccco2)cc1` the growth inhibition was 2.7%. `CC(C)(C)C(=O)Cn1c(=N)n(Cc2ccccc2)c2ccccc21` showed a growth inhibition of 1.06%. In the case of `c1ccc(-n2nnnc2Oc2cccc3cccnc23)cc1`, the growth inhibition was 2.63%. In the case of `C=C(C)COc1ccc(-c2n[nH]c(C)c2Oc2ccccc2OC)c(O)c1`, the growth inhibition was 0.02%. For `CCc1cc2c3c(c(=O)oc2cc1O)CCCC3`, the growth inhibition was -5.58%. `O=c1c2ccccc2nc(SCc2cn3ccsc3n2)n1-c1ccccc1F` showed a growth inhibition of -8.01%. Work on `Cc1ccc(C2c3c(-c4ccccc4O)n[nH]c3C(=O)N2Cc2ccncc2)cc1` (stereo not given) yielded a growth inhibition of -4.25%. `N#CC1=C(N)NC(SCc2ccccc2)=C(C#N)C12CCCCC2` gave a growth inhibition of 12.1%. `CCOC(=O)c1cn(CC)c2cc(N3CCCCC3)c(F)cc2c1=O` showed a growth inhibition of -6.06%. `Clc1ccc(C2=Nn3c(nnc3-c3n[nH]c4c3CCC4)SC2)cc1Cl` showed a growth inhibition of 1.98%. With `CCOc1ccccc1N1CCN(Cc2ccc(Br)s2)CC1` the growth inhibition was -0.45%. In the case of `COc1nc(N(c2ccccc2)c2ccccc2)nc(-n2ccnc2)n1`, the growth inhibition was 12.7%. In the case of `Cc1cccnc1NC(=O)c1c(O)c2cccc3c2n(c1=O)CCC3`, the growth inhibition was 0.91%. With `CSCCOC(=O)C1=C(C)NC(=O)CC1c1ccccc1Cl` (stereo not given) the growth inhibition was 3.74%. Work on `CC1CCCc2sc3nc(NCc4ccco4)n4ncnc4c3c21` (stereo not given) yielded a growth inhibition of -3.17%. For `CCCCCc1cc(O)c2c(C)cc(=O)oc2c1`, the growth inhibition was 7.24%. Molecule `COc1ccc(OC)c(S(=O)(=O)n2cnc3cc(C)c(C)cc32)c1` has a growth inhibition of -5.06%. `O=C(Nc1ccc(Cl)c(Cl)c1)N1CCSC1c1ccco1` (stereo not given) gave a growth inhibition of 15.6%.

From PubChem BioAssay AID638 (SRMLSC, 2007)
